This is a sample that favours compounds with a hit; in the whole collection about 1.9% have one here.
M5 PAM: human M5 muscarinic receptor positive allosteric modulators, primary screen, CHO-K1 cells, Fluo-8 calcium fluorescence; CHO-K1 hM5, ACh EC20 PAM; 0% = ACh EC20, 100% = ACh EC100; activation, % at 3 µM; 360,000 compounds, 0.3% hits;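 active = activation above the run cutoff, the mean activation of all test compounds plus 3 SD, cut at about 18% in these data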
Target sequence (P08912 whole entry, looked up): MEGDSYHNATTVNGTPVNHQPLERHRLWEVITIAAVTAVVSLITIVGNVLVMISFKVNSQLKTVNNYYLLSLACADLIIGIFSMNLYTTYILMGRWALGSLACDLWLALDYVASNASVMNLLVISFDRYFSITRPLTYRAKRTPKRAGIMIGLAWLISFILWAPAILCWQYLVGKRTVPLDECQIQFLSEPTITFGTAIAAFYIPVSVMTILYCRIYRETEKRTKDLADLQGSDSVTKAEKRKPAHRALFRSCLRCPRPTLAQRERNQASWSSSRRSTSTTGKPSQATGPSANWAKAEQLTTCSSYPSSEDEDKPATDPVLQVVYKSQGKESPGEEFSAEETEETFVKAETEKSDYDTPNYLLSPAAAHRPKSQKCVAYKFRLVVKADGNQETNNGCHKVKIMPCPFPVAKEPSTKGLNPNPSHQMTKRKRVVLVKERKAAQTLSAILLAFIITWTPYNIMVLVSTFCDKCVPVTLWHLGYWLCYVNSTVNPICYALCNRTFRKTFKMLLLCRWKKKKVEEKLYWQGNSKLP
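Replicates: One well per compound, no replicates | System: Human M5 receptor in CHO-K1 cells | Benchmarks: Low control EC20 acetylcholine (0%), high control EC100 acetylcholine (100%) | Probe or stimulus: Acetylcholine, EC20 level | Times: Fluo-8 loading 80 min at 37 °C plus 30 min room temperature | Signal: Intracellular calcium via Fluo-8 fluorescence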
CHRM5 agonist: human M5 muscarinic receptor agonists, primary screen, CHO-K1 cells, Fluo-8 calcium fluorescence; Muscarinic acetylcholine receptor M5 (Homo sapiens), P08912; CHO-K1 hM5 cells; 0% DMSO wells, 100% maximal acetylcholine response; activation, % at 3 µM; 360,000 compounds, 0.19% hits;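 active = activation above the run's mean over test compounds plus 3 SD, cut at about 23% in these data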;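 note: signal is peak over basal fluorescence ratio across the kinetic read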
M4 antag: human M4 muscarinic receptor antagonists, primary screen, CHO cells, Fluo-8 calcium fluorescence | Muscarinic acetylcholine receptor M4 (Homo sapiens), P08173 | CHO-hM4 cells, ACh EC80 | inhibition, % at 3 µM | 360,000 compounds, 0.73% hits | AID 624125, 2012;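 active = inhibition above its plate's cutoff, the mean inhibition of sample wells plus 3 SD, cut at about 27% in these data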;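 note: 0% = acetylcholine EC80 with DMSO and 100% = DMSO without agonist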
M5 antag: human M5 muscarinic receptor antagonists, primary screen, CHO cells, Fluo-8 calcium fluorescence; CHO-hM5 cells, ACh EC80; inhibition, % at 3 µM; Muscarinic acetylcholine receptor M5 (Homo sapiens), P08912; AID 624040, 2012; 360,000 compounds, 0.59% hits;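 active = inhibition above a per-plate cutoff, the mean of that plate's test compounds plus 3 SD, cut at about 27% in these data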;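 note: 0% = acetylcholine EC80 with DMSO and 100% = DMSO without agonist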
CHRM4 PAM: human M4 muscarinic receptor positive allosteric modulators, primary screen, CHO-K1 cells, Fluo-8 calcium fluorescence | Muscarinic acetylcholine receptor M4 (Homo sapiens), P08173 | CHO-K1 hM4/Gqi5, ACh EC20; 0% = ACh EC20, 100% = maximal ACh | activation, % at 3 µM | 360,000 compounds, 0.4% hits | AID 624126, 2012;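 active = activation above its plate's cutoff, the mean activation of sample wells plus 3 SD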
M4 ag: human M4 muscarinic receptor agonists, primary screen, CHO-K1 cells, Fluo-8 calcium fluorescence; Muscarinic acetylcholine receptor M4 (Homo sapiens), P08173; CHO-K1 hM4/Gqi5; vehicle 0%, full acetylcholine response 100%; AID 624127, 2012; activation, % at 3 µM; 360,000 compounds, 0.14% hits;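 active = activation above the run mean over all test wells plus 3 SD, cut at about 32% in these data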;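 note: peak over basal fluorescence ratio per well then scaled between controls; 0% = DMSO wells and 100% = acetylcholine at EC100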
Active calls of the source: *; ! = repeats disagree.

SMILES	M5 PAM	CHRM5 agonist	M4 antag	M5 antag	CHRM4 PAM	M4 ag
O=C(COC(=O)C1CC1)Nc1ccc(OC(F)F)cc1	5	1	29*	-3	4	2
CN(C)CCNC(=O)C(c1ccccc1)c1ccccc1	-8	-20	-4	11	-5	1
O=C(O)C1C2CCC1C(O)C2 (stereo not drawn)	0	0	5	4	8	0
COc1ccc(N/C=C(\C#N)c2nc3ccccc3n2C)c(OC)c1	-10	-2	28*	11	-15	7
COc1cccc(C(C)(O)c2nc(-c3cccc(C#N)c3)cs2)c1 (stereo not drawn)	-13	2	-2	13	0	8
CN(C)CCCN1c2ccccc2Sc2ccc(Cl)cc21	-18	1	73*	98*	-19	13
CCCCCc1nc2sc3c(c2c(=O)n1NC(=O)c1ccc([N+](=O)[O-])cc1)CC(C)(C)OC3	-16	0	3	34*	-13	9
O=c1c2ccccc2n2c(-c3cccc(Cl)c3)nnc2n1Cc1ccccc1	-3	1	-6	-2	8	3
O=C(O)C1C2CCC(O2)C1C(=O)Nc1ccc(OC(F)F)cc1 (stereo not drawn)	6	-3	-20	-7	3	1
CCC(C)N(CCNC(=O)CC1Oc2ccc(C)cc2NC1=O)C1CCCCC1 (stereo not drawn)	-22	-6	71*	18	-18	0
C=C(C)COc1ccc(-c2ncnc(C(F)(F)F)c2-c2ccc(OC)cc2)c(O)c1	-14	-5	25	24	-15	8
O=C(Nc1ccc(S(=O)(=O)N2CCCC2)cc1)c1ccc(CN2CCc3ccccc3C2)cc1	-13	2	32*	18	-15	14
COc1ccc(Br)c(Cn2c(C)c(C(=O)NCc3cccc([N+](=O)[O-])c3)sc2=O)c1	-12	1	31*	2	-16	5
CCC(=O)N1CCN(c2ccccc2NC(=O)COc2cc(C)ccc2C(C)C)CC1	-14	0	16	27*	-29	6
CC(C)c1ccc(OCC(=O)NC(=S)Nc2ccc3c4c(cccc24)CC3)cc1	9	2	30*	-3	5	2
O=C(Nc1cccc(Cl)c1)C1C2C=CC3(O2)C1C(=O)N(CCCN1CCCCC1)C3C(=O)NC1CCCCC1 (stereo not drawn)	2	-3	3	11	1	0
CN(c1ccccc1)S(=O)(=O)c1cccc(NC(=O)c2cccc(C#N)c2)c1	-16	6	9	33*	-12	20
COc1ccc(-c2csc(N(CCCN(C)C)C(=O)c3ccccc3F)n2)cc1	-2	-6	3	-5	4	5
CCc1ccccc1NC(=O)CN1CCN(C(=O)CN2C(=O)NC3(CCCCC3C)C2=O)CC1 (stereo not drawn)	-3	0	1	4	-2	0
COc1ccc(C(C)NC(=O)C2CCCC2)cc1OC (stereo not drawn)	7	-3	0	7	-1	1
Cn1nc(C(F)(F)F)c(/C=N/OC(=O)c2ccccc2Cl)c1SCc1ccccc1Cl	-16	-7	67*	-4	-33	-1
CC(C)OP(=O)(OC(C)C)C(Nc1ccc(C(=O)O)cc1)c1ccccc1 (stereo not drawn)	-1	1	38*	0	32*	1
O=C(Nc1ccncc1)Nc1cccc(Cl)c1	-13	9	4	31*	-6	15
Cc1ccc(Cl)cc1NC(=O)CSc1sc2c(O)cc(=O)[nH]c2c1C#N	-5	-4	4	14	-1	1
CCC1Sc2ccc(S(=O)(=O)CCC(=O)Nc3c(Cl)cc(OC)cc3OC)cc2NC1=O (stereo not drawn)	-6	-4	1	13	-5	5
SMILES	M5 PAM	CHRM5 agonist	M4 antag	M5 antag	CHRM4 PAM	M4 ag
CC(C)C1S/C(=N/N=C/c2ccco2)NC1=O (stereo not drawn)	-4	2	30*	5	2	2
O=C(NCc1ccc(F)c(F)c1)c1cccc2c(-c3cccnc3)coc12	-13	6	2	13	-7	17
COc1ccc(CN2CCC(C(=O)c3cccc(Cl)c3)CC2)cc1	-8	-8	-11	19	-1	1
Cc1ccc(S(=O)(=O)N(C)C)cc1NC(=O)CN1C(=O)NC2(CCCCCC2)C1=O	-9	-4	8	29*	-6	0
CCCCc1ccc(NC(=O)CSc2nc3ncccc3[nH]2)cc1	-10	5	33*	9	-11	21
O=C(O)CC(Cc1ccc(Cl)cc1)C(=O)Nc1cc(Cl)ccc1Cl (stereo not drawn)	4	-4	0	-5	-2	0
CCOc1ccccc1NC(=O)CCN1CCN(S(=O)(=O)c2ccc(Br)cc2)CC1	-1	7	3	-4	16*	6
OC(CCN1CCCCC1)(c1ccccc1)c1ccccc1	-18	-1	100*	99*	-18	1
O=C(C1CCCCC1)N1CCN=C1SCc1cccc([N+](=O)[O-])c1	-2	-9	32*	0	-17	0
CCOC(=O)C[C@@H](C#N)NC(=O)[C@@H]1CCCN1C(=O)[C@@H](NC(=O)c1ccc(N)c(Cl)c1)C(C)(C)C	0	-1	2	4	0	0
Cc1ccc(-c2nnc(SCC(=O)NCC3CCCO3)nc2-c2ccc(C)cc2)cc1 (stereo not drawn)	0	-3	2	6	2	-1
O=C(Nc1cccc(C(F)(F)F)c1)C(=O)N1CCCCC1	20*	1	5	-7	8	0
Cc1ccc(F)cc1CNC(=O)c1cc(COc2ccc3ncccc3c2)on1	-16	6	43*	56*	-19	25
CCCCC1NC(C(=O)O)CS1 (stereo not drawn)	-1	2	7	5	-5	1
CCCCOc1ccc(Br)cc1/C(C)=N/NC1=NCCN1	-18	-5	35*	17	-23	3
COc1cc(Cl)ccc1NC(=S)N(CCN1CCOCC1)C1CCN(C(C)=O)CC1	5	-2	61*	0	-12	0
CC(=O)Nc1ccc(-n2nnnc2SCC(=O)Nc2cccc(NC(=O)c3ccco3)c2)cc1	3	-1	26*	-6	4	2
O=C(NC(=S)N1CCCCC1CO)c1cccs1 (stereo not drawn)	24*	-4	0	1	8	0
O=C(NCc1ccccc1)c1ccc(CN2CCOCC2)cc1	-1	1	-13	-1	1	0
Cc1ccnc(NS(=O)(=O)c2ccc(NC(=O)C3CC3)cc2)n1	3	1	-1	5	-1	1

Source: PubChem
